Laboratory results published in ChEMBL document CHEMBL1141747, “New bisbenzylisoquinolines, fatty acid amidic aporphines, and a protoberberine from Formosan Cocculus orbiculatus” (J Nat Prod, 2005).
Values after ≈ are worked out from the molar mass of the structure shown.

Key:
HepG2 = assay: Cytotoxicity against human HepG2 cells; format: functional, cell-based
[1] = Cytotoxicity against human Hep3B cells; format: functional, cell-based, Hep 3B2
MCF7 = assay: Cytotoxicity against human MCF7 cells; format: functional, cell-based
MDA-MB-231 = assay: Cytotoxicity against human MDA-MB-231 cells; format: functional, cell-based
NUGC-3 [2] = assay: Cytotoxicity against human NUGC3 cells at 20 ug/mL; format: functional
Procedure, shortened: (§1)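 Samples were tested on the cells at two fixed concentrations, 20 and 4 µg/mL. The value is reported as percent inhibition at each concentration.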

NUGC-3 [3] = assay: Cytotoxicity against human NUGC3 cells at 4 ug/mL; format: functional; procedure, shortened: as §1
[4] = Cytotoxicity against human HONE1 cells at 20 ug/mL; format: functional; procedure, shortened: as §1
[5] = Cytotoxicity against human HONE1 cells at 4 ug/mL; format: functional; procedure, shortened: as §1
P388 = assay: Antitumor activity against mouse P388 cells xenografted in mouse; format: functional

COc1ccc2c(c1O)[C@]13CCN[C@@H](C2)C1C(OC)[C@@H](O)[C@@H](O)C3 (some centres not stated)
IC50 (HepG2): 2 mg/L (≈ 5.96 µM) | IC50 [1]: 2 mg/L (≈ 5.96 µM) | IC50 (MCF7): 2 mg/L (≈ 5.96 µM) | IC50 (MDA-MB-231): 1.2 mg/L (≈ 3.58 µM) | inhibition at 20 µg/mL (NUGC-3 [2]): 96% | inhibition at 4 µg/mL (NUGC-3 [3]): 82% | inhibition at 20 µg/mL [4]: 84% | inhibition at 4 µg/mL [5]: 82% | T/C (P388): 166%

COc1cc2c(c(OC)c1OC)CCN1C(=O)c3c(ccc(OC)c3OC)C[C@@H]21
IC50 (HepG2): 23.5 mg/L (≈ 58.8 µM) | IC50 [1]: > 30 mg/L | IC50 (MCF7): > 30 mg/L | IC50 (MDA-MB-231): > 30 mg/L

COc1ccc2cc1Oc1ccc(cc1)C[C@H]1c3cc(O)c(c(OC)c3CC[N+]1(C)C)Oc1cc3c(cc1OC)CC[N+](C)=C3C2.[Cl-].[Cl-]
IC50 (HepG2): > 30 mg/L | IC50 [1]: > 30 mg/L | IC50 (MCF7): > 30 mg/L | IC50 (MDA-MB-231): > 30 mg/L

COc1cc2c3c4c1Oc1cc5c(cc1O4)C(=NCC5)Cc1ccc(O)c(c1)Oc1ccc(cc1)C[C@@H]3N(C)CC2 [DEHYDROAPATELINE]
IC50 (HepG2): 3.61 mg/L (≈ 6.6 µM) | IC50 [1]: 4.82 mg/L (≈ 8.82 µM) | IC50 (MCF7): 16.3 mg/L (≈ 29.8 µM) | IC50 (MDA-MB-231): 4.71 mg/L (≈ 8.62 µM) | inhibition at 20 µg/mL (NUGC-3 [2]): 98% | inhibition at 4 µg/mL (NUGC-3 [3]): 0% | inhibition at 20 µg/mL [4]: 98% | inhibition at 4 µg/mL [5]: 0%

COc1ccc2cc1Oc1ccc(cc1)C[C@H]1c3c(cc(OC)c4c3Oc3cc5c(cc3O4)CCN(C)[C@H]5C2)CCN1C [ISOTRILOBINE]
IC50 (HepG2): 0.6 mg/L (≈ 1.04 µM) | IC50 [1]: 0.75 mg/L (≈ 1.3 µM) | IC50 (MCF7): 3.9 mg/L (≈ 6.76 µM) | IC50 (MDA-MB-231): 1.6 mg/L (≈ 2.77 µM) | inhibition at 20 µg/mL (NUGC-3 [2]): 100% | inhibition at 4 µg/mL (NUGC-3 [3]): 0% | inhibition at 20 µg/mL [4]: 100% | inhibition at 4 µg/mL [5]: 79%

CC(=O)O[C@H]1C(=O)[C@@]2(C)[C@H]([C@H](OC(=O)c3ccccc3)[C@]3(O)C[C@H](OC(=O)[C@H](O)[C@@H](NC(=O)c4ccccc4)c4ccccc4)C(C)=C1C3(C)C)[C@]1(OC(C)=O)CO[C@@H]1C[C@@H]2O [PACLITAXEL]
IC50 (HepG2): 0.18 mg/L (≈ 0.211 µM) | IC50 [1]: 0.08 mg/L (≈ 0.0937 µM) | IC50 (MCF7): 0.14 mg/L (≈ 0.164 µM) | IC50 (MDA-MB-231): 0.12 mg/L (≈ 0.141 µM)
